For six compounds, IC50 results are on record in ChEMBL document CHEMBL1133612, “Analogues of amonafide and azonafide with novel ring systems” (J Med Chem, 2000).

Common to all, as to type: functional, cell-based
For assay [1], the system named is OVCAR-3. The experiment in a line: Tested for inhibitory activity against human tumor cell line OVCAR-3, a resistant ovarian carcinoma using sulforhodamine B assay. In general terms: The SRB assay estimates cell density from bound dye.
Assay [2] relates to MCF7. The experiment in a line: Tested for inhibitory activity against human tumor cell line MCF7, a strain resistant to mitoxantrone of breast carcinoma using sulforhodamine B assay.
In assay [3] the test system is WiDr. As to the kind of experiment: Tested for inhibitory activity against a multi drug resistant (MDR) strain of human colon carcinoma WiDr using sulforhodamine B assay (it is MRP positive but non-P-glycoprotein).
Assay [4] relates to L1210. As to the kind of experiment: Tested for inhibitory activity against murine cell line […], a strain resistant to doxorubicin using MTT assay. The following applies: Mus musculus. An outline of the steps:
(§1)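 Murine L1210 leukaemia cells were tested as a drug-sensitive strain and as a multiple drug-resistant strain that is P-glycoprotein positive. Growth inhibition in both strains was read by MTT assay.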
In general terms: Tetrazolium dyes change colour on reduction, which living cells bring about.

Assay [5] deals with MCF7. As to the kind of experiment: Tested for inhibitory activity against human tumor cell line MCF7, a strain sensitive to doxorubicin of breast carcinoma using sulforhodamine B assay.
For assay [6], the system named is WiDr. The experiment in a line: Tested for inhibitory activity against a sensitive strain of human colon carcinoma WiDr using sulforhodamine B assay (it is MRP positive but non-P-glycoprotein).
Assay [7] has as its system MCF7. The experiment in a line: Tested for inhibitory activity against human tumor cell line D40, a strain resistant to doxorubicin of breast carcinoma using sulforhodamine B assay.
Assay [8] in a line: Tested for inhibitory activity against human tumor cell line A549 (a non small, drug resistant cell line that does not produce P-glycoprotein) of lung carcinoma using sulforhodamine B assay.
The test system of another assay is UACC-375. As to the kind of experiment: Tested for inhibitory activity against human tumor cell line UA375 of melanoma using sulforhodamine B assay.
Assay [9] concerns L1210. As to the kind of experiment: Tested for inhibitory activity against murine cell line […], a strain sensitive to doxorubicin using MTT assay. The following applies: Mus musculus. The gist of the method:
as §1

Assay [10] has as its system L1210. As to the kind of experiment: Tested for inhibitory activity against murine cell line […] leukemia, a strain sensitive to doxorubicin using MTT assay. The conditions noted are these: Mus musculus. An outline of the steps:
as §1

Assay [11] concerns L1210. The experiment in a line: Tested for inhibitory activity against murine cell line […] leukemia, a strain resistant to doxorubicin using MTT assay. The conditions noted are these: Mus musculus. The gist of the method:
as §1

Assay [12] has as its system OVCAR-3. As to the kind of experiment: Tested for inhibitory activity against human tumor cell line OVCAR-3 a resistant ovarian carcinoma using sulforhodamine B assay.

pIC50: −log10 of the molar value.

By pIC50 is commonly meant the IC50 on a negative log10 scale, so that one unit is a factor of ten. A low value points to a high IC50. As for `CN(C)CCN1C(=O)c2cccc3c2c(cc2cccc(O)c23)C1=O`, the pIC50 with OVCAR-3 [1] was 6.17; in the assay with MCF7 [2] it was 6.41; in the assay on WiDr [3], 5.64; with L1210 [4] it was 6.27; with MCF7 [5], 6.20; in the assay with WiDr [6], 6.59. Besides, the pIC50 in the assay on MCF7 [7] is 6.17; in assay [8], 6.80; with UACC-375 it was 6.39; in the assay with L1210 [9], 6.27.

For `CN(C)CCN1C(=O)c2cc(NC(=O)C(C)(C)C)cc3cc4c(c(c23)C1=O)CCCC4`, the pIC50 with OVCAR-3 [1] is 5.37; in the assay on MCF7 [2] it was 6.00; in the assay on WiDr [3], 5.82; in the assay on L1210 [4] it was 5.82; with MCF7 [5], 5.77; in the assay with WiDr [6], 5.92. The pIC50 with MCF7 [7] was 5.89; in assay [8], 6.07; in the assay on UACC-375, 5.37; in the assay on L1210 [9], 6.01.

Turning to `CN(C)CCN1C(=O)c2cccc3c2c(cc2cccc(Cl)c23)C1=O`, the pIC50 with OVCAR-3 [1] was 6.41; with MCF7 [2] it was 6.82; in the assay with WiDr [3], 6.42; in the assay with L1210 [4], 6.64; with MCF7 [5], 6.80; with WiDr [6], 6.66. Also, the pIC50 with MCF7 [7] was 6.54; in [8], 7.35; with UACC-375 it was 6.75; with L1210 [9], 6.59.

`CN(C)CCN1C(=O)c2cccc3c2c(cc2ncccc23)C1=O`: the pIC50 with L1210 [10] was 6.31; in the assay on L1210 [11] it was 6.44; with MCF7 [2] it was 6.64; with WiDr [3], 6.59; in the assay with MCF7 [5] it was 6.77; in the assay on WiDr [6] it was 6.96. Also, the pIC50 in the assay on MCF7 [7] is 6.49; in assay [8], 7.49; with UACC-375, 6.21; in the assay on OVCAR-3 [12] it was 6.01.

Regarding `CN(C)CCN1C(=O)c2cccc3c2c(cc2c([N+](=O)[O-])cccc23)C1=O`, the pIC50 in the assay on OVCAR-3 [1] is 7.30; in the assay with MCF7 [2] it was 6.74; with WiDr [3], 6.76; in the assay with L1210 [4], 7.30; with MCF7 [5] it was 6.82; with WiDr [6], 6.87. For the same compound, the pIC50 is 6.77 with MCF7 [7], 6.81 in [8], 6.76 with UACC-375 and 7.30 with L1210 [9].

Turning to `COc1cccc2c1cc1c3c(cccc32)C(=O)N(CCN(C)C)C1=O`, the pIC50 with OVCAR-3 [1] is 7.70; in the assay on MCF7 [2], 6.05; with WiDr [3], 5.89; in the assay on L1210 [4], 5.81; with MCF7 [5], 6.07; in the assay with WiDr [6], 6.05. For the same compound, the pIC50 was 6.09 with MCF7 [7], 6.06 in assay [8], 6.28 in the assay on UACC-375 and 6.28 in the assay with L1210 [9].
